Molecular target: Mu-type opioid receptor (Rattus norvegicus, UniProt P33535)
Assay: Displacement of [3H]DAMGO from rat mu opioid receptor expressed in HN9.10 cells
Procedure, shortened: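 Membranes from stably transfected HN9.10 neuroblastoma cells in 50 mM Tris pH 7.4 with bacitracin, bestatin, captopril, PMSF and 1 mg/mL BSA. 50 µg membrane, 10 test concentrations, 1.0 nM [3H]DAMGO (Kd level). Nonspecific binding defined with 10 µM naloxone. Duplicates, 3 h at 25 °C, filtration, scintillation counting. Ki from IC50 by Cheng–Prusoff; at least two independent experiments.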

Mu-type opioid receptor, sequence (P33535 whole entry): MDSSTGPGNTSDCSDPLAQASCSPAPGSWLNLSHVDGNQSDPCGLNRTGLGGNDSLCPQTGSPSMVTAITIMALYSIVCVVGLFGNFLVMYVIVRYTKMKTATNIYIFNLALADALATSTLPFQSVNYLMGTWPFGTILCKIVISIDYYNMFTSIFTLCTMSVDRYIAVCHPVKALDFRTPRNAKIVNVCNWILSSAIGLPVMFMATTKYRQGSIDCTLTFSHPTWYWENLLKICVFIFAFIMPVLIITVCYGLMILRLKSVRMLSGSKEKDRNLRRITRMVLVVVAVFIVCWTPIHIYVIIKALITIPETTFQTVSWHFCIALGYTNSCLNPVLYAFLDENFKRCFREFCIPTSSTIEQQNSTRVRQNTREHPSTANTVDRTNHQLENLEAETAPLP

Q: How did the EC50 turn out when `CC(=O)N[C@@H](Cc1c[nH]c2ccccc12)C(=O)N[C@@H](CCCCNC(=O)Nc1ccccc1Cl)C(=O)N[C@@H](CC(=O)O)C(=O)N(C)[C@@H](Cc1ccccc1)C(=O)NNC(=O)[C@H](Cc1ccccc1)NC(=O)CNC(=O)[C@@H](C)NC(=O)[C@@H](N)Cc1ccc(O)cc1` [H-Tyr-D-Ala-Gly-Phe-NH-NH-(NMe)Phe-Asp-Lys(Cpac)-Trp-Ac] was run?
A: 14 nM

Reference: BindingDB's records for doi:10.1021/jm050851n (University of Arizona, 2006)
